Source: the RNAGym collection of RNA variant scans (doi:10.1126/science.aae0568)
Variants at the floor of the assay were thinned out.

B1: tRNA (parent)
chain: GUUCCGUUGGCGUAAUGGUAACGCGUCUCCCUCCUAAGGAGAAGACUGCGGGUUCGAGUCCCGUACGGAACG

Variants of: B1
Experiment: yeast fitness relative to wild type (ratio to wild type); higher = fitter; tRNA-Arg(CCU), competitive growth, 37 C, YPD
Method in brief: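 Gene amplicons from the start population and from each of six end populations were read by 100-nucleotide paired-end sequencing. Those end populations came from pooled Saccharomyces cerevisiae strains carrying tRNA-Arg(CCU) gene variants at the native locus, competed in YPD at 37°C for 24 hours. Fitness relative to wild type was worked out from changes in genotype frequencies. Genotypes needed ≥ 100 starting reads, and estimates < 0.5 were set to 0.5.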

| Variant | yeast fitness |
| --- | --- |
| G23A C29A C31U A42G A43C U54G | ≤ 0.5 |
| G23A C29A C61U | ≤ 0.5 |
| G23A C29A G48A C55A | ≤ 0.5 |
| G23A C29G G52C | ≤ 0.5 |
| G23A C29G U32C A45U C60G C61U A69G | ≤ 0.5 |
| G23A C29G U64A | ≤ 0.5 |
| G23A C29U C30A A42U U53A | ≤ 0.5 |
| G23A C29U C30A G67A | ≤ 0.5 |
| G23A C29U C31U A42G | ≤ 0.5 |
| G23A C29U C33G A42G | ≤ 0.5 |
| G23A C30A U54C C55U | ≤ 0.5 |
| G23A C30U | 0.68 |
| G23A C30U A37C A57C | ≤ 0.5 |
| G23A C30U A37U G41C | 0.634 |
| G23A C30U C55A G63A | ≤ 0.5 |
| G23A C30U C62A | 0.561 |
| G23A C30U C62A G68A | 0.575 |
| G23A C30U G39A C60G | ≤ 0.5 |
| G23A C30U G63A | ≤ 0.5 |
| G23A C31G | 0.811 |
| G23A C31G A45C G52C | ≤ 0.5 |
| G23A C31U | 0.731 |
| G23A C31U A70U | 0.528 |
| G23A C31U C33G A65G | ≤ 0.5 |

| Variant | yeast fitness |
| --- | --- |
| G23A C33G A69C | ≤ 0.5 |
| G23A C33G A70U | ≤ 0.5 |
| G23A C33G C62A | 0.742 |
| G23A C34A A43U U47C | 0.577 |
| G23A C34U C66U | 0.586 |
| G23A C46A | 0.882 |
| G23A C46A G58A | 0.566 |
| G23A C49A G58A | ≤ 0.5 |
| G23A C49U | 0.735 |
| G23A C49U A65C | 0.523 |
| G23A C49U G63A A65C | ≤ 0.5 |
| G23A C55A | ≤ 0.5 |
| G23A C61A A70U | ≤ 0.5 |
| G23A C62G | 0.782 |
| G23A C62U | 0.781 |
| G23A C62U A69U | 0.642 |
| G23A C66A | 0.535 |
| G23A C66G | 0.659 |
| G23A C66U | 0.824 |
| G23A G25C G51A | 0.661 |
| G23A G38A G67C | ≤ 0.5 |
| G23A G41C C49G | 0.854 |
| G23A G48C C55G | ≤ 0.5 |
| G23A G51A C66U | ≤ 0.5 |

| Variant | yeast fitness |
| --- | --- |
| G23A G52C | 0.564 |
| G23A G58A | 0.715 |
| G23A G58C | 0.885 |
| G23A G58C A70C | 0.582 |
| G23A G63A | 0.7 |
| G23A U26A U28A C29G | ≤ 0.5 |
| G23A U26C C29U C33G | ≤ 0.5 |
| G23A U26G A40C C46G C60G | ≤ 0.5 |
| G23A U26G A65C | ≤ 0.5 |
| G23A U35C | 0.572 |
| G23A U47A | 0.796 |
| G23A U47A U64A | ≤ 0.5 |
| G23A U47C C49U | ≤ 0.5 |
| G23A U53C C66A | ≤ 0.5 |
| G23A U53G | ≤ 0.5 |
| G23A U59C | 0.799 |
| G23C | 0.653 |
| G23C A36C A45C G58A G68C | ≤ 0.5 |
| G23C A36U C46G C60U | 0.591 |
| G23C A36U G51C | ≤ 0.5 |
| G23C A36U G52C | ≤ 0.5 |
| G23C A36U U53C | 0.553 |
| G23C A37C | 0.656 |
| G23C A37C A42G C46G C66U | ≤ 0.5 |

| Variant | yeast fitness |
| --- | --- |
| G23C A37C A45G C49G | 0.671 |
| G23C A37G | ≤ 0.5 |
| G23C A37G A42U G48C C49U | ≤ 0.5 |
| G23C A37G C55G G67A | ≤ 0.5 |
| G23C A37G C66A | ≤ 0.5 |
| G23C A37U U47C C55U C60G C66U | ≤ 0.5 |
| G23C A40C | 0.666 |
| G23C A42G | 0.575 |
| G23C A42G G56A | ≤ 0.5 |
| G23C A42U A43G A65U | ≤ 0.5 |
| G23C A43U | 0.733 |
| G23C A65G C66A | ≤ 0.5 |
| G23C A65U | 0.585 |
| G23C C24A C30G A40U U47A G51C | 0.506 |
| G23C C24A G38A C62A A69G | ≤ 0.5 |
| G23C C24A G50A A70U | ≤ 0.5 |
| G23C C24A U32C A65U G68A | ≤ 0.5 |
| G23C C24G C33G A40U A70G | ≤ 0.5 |
| G23C C24G C34G C46U U54G | ≤ 0.5 |
| G23C C24G C34G U64A G67A | ≤ 0.5 |
| G23C C24G C34U G39A A45C | ≤ 0.5 |
| G23C C24G U32G A42C G44A G51C C60U | ≤ 0.5 |
| G23C C24U A37C G50C | ≤ 0.5 |
| G23C C24U A37C U53C | ≤ 0.5 |

| Variant | yeast fitness |
| --- | --- |
| G23C C24U A57C G63A C66G | ≤ 0.5 |
| G23C C27A A57U | ≤ 0.5 |
| G23C C27A A57U A69U | ≤ 0.5 |
| G23C C27G C31G | 0.608 |
| G23C C27G C55G G56A G58A C66G A70U | ≤ 0.5 |
| G23C C27U C29U G51A | 0.645 |
| G23C C27U G56A G63C | 0.573 |
| G23C C29A C66U | ≤ 0.5 |
| G23C C29G A43U G50A A70U | ≤ 0.5 |
| G23C C29G G63C C66G | ≤ 0.5 |
| G23C C29U A36C C49G A70U | 0.53 |
| G23C C30G | 0.511 |
| G23C C30G A37U A45C C46G | ≤ 0.5 |
| G23C C30G A37U C62U A65U | ≤ 0.5 |
| G23C C30G G63A | ≤ 0.5 |
| G23C C31A C49G C55A | 0.534 |
| G23C C31A C62A | 0.527 |
| G23C C31A C62U A70G | ≤ 0.5 |
| G23C C31G G50A | ≤ 0.5 |
| G23C C31U | 0.579 |
| G23C C33A G50C G58C | ≤ 0.5 |
| G23C C33A G50C G58C A70G | 0.548 |
| G23C C33G C46A C66A | 0.596 |
| G23C C34G C55G | ≤ 0.5 |

| Variant | yeast fitness |
| --- | --- |
| G23C C46U A70U | 0.622 |
| G23C C46U C62U | 0.592 |
| G23C C46U G67A | 0.564 |
| G23C C49A U59C G67A A69G | ≤ 0.5 |
| G23C C49G | 0.563 |
| G23C C49G G51C G52A | ≤ 0.5 |
| G23C C49G G63A | ≤ 0.5 |
| G23C C60A A70U | 0.536 |
| G23C C60G C61U | ≤ 0.5 |
| G23C C60G C61U G68A | ≤ 0.5 |
| G23C C61U A70U | 0.6 |
| G23C C61U C66G A70U | 0.562 |
| G23C C62G | 0.692 |
| G23C C66A | ≤ 0.5 |
| G23C C66G | ≤ 0.5 |
| G23C G25A | 0.818 |
| G23C G25A C61U | 0.536 |
| G23C G25A G48C | 0.594 |
| G23C G25C C55G | ≤ 0.5 |
| G23C G38A C61U | 0.578 |
| G23C G38C A40U G58C | ≤ 0.5 |
| G23C G39A | 0.669 |
| G23C G39C A42U G52U U53A | ≤ 0.5 |
| G23C G39C A70U | ≤ 0.5 |

| Variant | yeast fitness |
| --- | --- |
| G23C G41A | 0.716 |
| G23C G41C C66U | ≤ 0.5 |
| G23C G41C G68A | ≤ 0.5 |
| G23C G44C G68C | ≤ 0.5 |
| G23C G48A U64A A65U | ≤ 0.5 |
| G23C G50C G52A | 0.698 |
| G23C G51A C61G A69U | ≤ 0.5 |
| G23C G56A | 0.566 |
| G23C G56A A70U | ≤ 0.5 |
| G23C G56C | ≤ 0.5 |
| G23C G58A | 0.6 |
| G23C G58U | 0.565 |
| G23C G63A | 0.51 |
| G23C G63C | 0.594 |
| G23C G67A | 0.56 |
| G23C G68A A69U | ≤ 0.5 |
| G23C U26A C29G A36U | 0.68 |
| G23C U26C | 0.624 |
| G23C U26C A37G A40G A42G U64C | ≤ 0.5 |
| G23C U26C C46G C55U | ≤ 0.5 |
| G23C U26G C33G A45C | ≤ 0.5 |
| G23C U28A | 0.559 |
| G23C U28A A65G | ≤ 0.5 |
